Test results taken from the RNAGym collection of RNA variant scans (doi:10.1126/science.aae0568).
Fewer inactive variants are shown than the library holds.

B1: tRNA (parent)
chain: GUUCCGUUGGCGUAAUGGUAACGCGUCUCCCUCCUAAGGAGAAGACUGCGGGUUCGAGUCCCGUACGGAACG

Variants of: B1
Test: yeast fitness relative to wild type (ratio to wild type); higher = fitter; tRNA-Arg(CCU), competitive growth, 37 C, YPD
Method in brief: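 Gene amplicons from the start population and from each of six end populations were read by 100-nucleotide paired-end sequencing. Those end populations came from pooled Saccharomyces cerevisiae strains carrying tRNA-Arg(CCU) gene variants at the native locus, competed in YPD at 37°C for 24 hours. Fitness relative to wild type was worked out from changes in genotype frequencies. Genotypes needed ≥ 100 starting reads, and estimates < 0.5 were set to 0.5.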
For U13C C24G C61A, the yeast fitness was 0.54.
U13C G25A A69U showed a yeast fitness of 0.767.
U13A U28C C55A gave a yeast fitness of 0.595.
U13C A45U G63C showed a yeast fitness of no more than 0.5.
Variant U13C G50A has a yeast fitness of 0.874.
With U13C C31U G56C the yeast fitness was no more than 0.5.
U13A U28C C60G C66G gave a yeast fitness of 0.6.
With U13C U47A C62U the yeast fitness was 0.596.
In the case of U13A C61U, the yeast fitness is reported as 0.786.
Variant U13C C22U C27U A37C G67A has a yeast fitness of no more than 0.5.
U13C G23C gave a yeast fitness of 0.511.
With U13C A43G the yeast fitness was 0.984.
U13A U28A U47G C62U A65U gave a yeast fitness of no more than 0.5.
Variant U13C C29A G51C has a yeast fitness of 0.624.
Variant U13C A40U has a yeast fitness of 1.03.
With U13C G44C G58A the yeast fitness was 0.927.
U13C A20G C46U showed a yeast fitness of 0.66.
U13C C34U showed a yeast fitness of 0.668.
U13A G23C A70C gave a yeast fitness of 0.667.
For U13A U35C A36C A37U G50C, the yeast fitness was no more than 0.5.
For U13C U47A G68A, the yeast fitness was no more than 0.5.
U13C A36C C55U G68C showed a yeast fitness of no more than 0.5.
U13C A20U C62U showed a yeast fitness of 0.731.
With U13C U26A C27U the yeast fitness was 0.593.
U13C G51C U54C showed a yeast fitness of no more than 0.5.
For U13C C33A A36U, the yeast fitness was no more than 0.5.
Variant U13A C62A has a yeast fitness of 0.668.
In the case of U13A C62G, the yeast fitness is reported as 0.78.
With U13C C24G C60G the yeast fitness was no more than 0.5.
Work on U13C A69C yielded a yeast fitness of 0.995.
With U13C G56A C66U the yeast fitness was 0.696.
In the case of U13C G38A A70U, the yeast fitness is reported as 0.525.
In the case of U13C G52A, the yeast fitness is reported as 0.735.
Variant U13C G23A C29G A45U C62U has a yeast fitness of no more than 0.5.
In the case of U13C C31G C33A C66A, the yeast fitness is reported as no more than 0.5.
In the case of U13A U54C C62U, the yeast fitness is reported as 0.679.
Variant U13A U54C C62U G68C has a yeast fitness of no more than 0.5.
For U13A U35G, the yeast fitness was 0.688.
Variant U13A U35A has a yeast fitness of 0.561.
U13A G41A A42C G50C A70G showed a yeast fitness of no more than 0.5.
U13C A14C C60U C62U U64A gave a yeast fitness of no more than 0.5.
With U13A G41C A42G G67A the yeast fitness was no more than 0.5.
Work on U13C U28C G48A C61G A69C yielded a yeast fitness of no more than 0.5.
Work on U13C C30U C33U A69U A70G yielded a yeast fitness of 0.568.
U13C A15U C61U A65C gave a yeast fitness of no more than 0.5.
In the case of U13A G56C A65C, the yeast fitness is reported as no more than 0.5.
Variant U13A U16A C31G C33U G38C G58C C66G has a yeast fitness of no more than 0.5.
For U13C U32C, the yeast fitness was 0.88.
In the case of U13C A40G G63A G67A, the yeast fitness is reported as no more than 0.5.
Work on U13C C29G A36U G41C A45C C49U U54C C61U yielded a yeast fitness of no more than 0.5.
U13C C22U A45U G48A C55A gave a yeast fitness of no more than 0.5.
For U13C A45C G50U, the yeast fitness was no more than 0.5.
In the case of U13C C49G U53C A57C, the yeast fitness is reported as no more than 0.5.
Work on U13C U26G C27U C49U C66U yielded a yeast fitness of 0.801.
Work on U13A U47A C60A yielded a yeast fitness of 0.58.
U13A U28C A69C gave a yeast fitness of 0.76.
U13C C34G C46U A57U C60G A65C showed a yeast fitness of no more than 0.5.
U13A G56A C61G A70G gave a yeast fitness of no more than 0.5.
U13A G44C showed a yeast fitness of 0.94.
With U13C A20G C49U C66U A70C the yeast fitness was no more than 0.5.
In the case of U13C G25C C60U C62U, the yeast fitness is reported as no more than 0.5.
Work on U13A G23C C24G A70G yielded a yeast fitness of no more than 0.5.
With U13C C24U U53A C66U the yeast fitness was no more than 0.5.
In the case of U13A U19G C49U, the yeast fitness is reported as 0.625.
U13A G18C C27U U54C A57U gave a yeast fitness of 0.561.
For U13C A21G U35A C55U A65G, the yeast fitness was no more than 0.5.
Work on U13C C60G A69C yielded a yeast fitness of no more than 0.5.
U13A U32G A45G A70G showed a yeast fitness of no more than 0.5.
With U13A U47A the yeast fitness was 0.872.
In the case of U13A U47C, the yeast fitness is reported as 0.774.
U13C G68A gave a yeast fitness of 0.785.
U13C A20G C46U U47A A70U showed a yeast fitness of no more than 0.5.
For U13C C29U G56C, the yeast fitness was no more than 0.5.
U13C C27U A69U showed a yeast fitness of 0.648.
In the case of U13C A45U A57G, the yeast fitness is reported as no more than 0.5.
For U13A U16A U54A, the yeast fitness was 0.505.
For U13A U32C A65G, the yeast fitness was 0.705.
In the case of U13C C22U G38C A57U, the yeast fitness is reported as no more than 0.5.
U13C C22U G38C A57C showed a yeast fitness of 0.599.
For U13C C62U, the yeast fitness was 1.01.
Variant U13C C62A has a yeast fitness of 0.68.
In the case of U13C C34G G67A, the yeast fitness is reported as no more than 0.5.
For U13C A42G C61G, the yeast fitness was no more than 0.5.
In the case of U13A U28C G56A, the yeast fitness is reported as 0.805.
For U13C C29A A37U C49A, the yeast fitness was no more than 0.5.
U13C C24A showed a yeast fitness of 0.69.
U13C C24U showed a yeast fitness of 1.01.
In the case of U13C U28C U47C C55A, the yeast fitness is reported as 0.545.
In the case of U13A U28C U64A, the yeast fitness is reported as 0.718.
With U13C U16G A65G the yeast fitness was 0.572.
With U13C C22A C24A the yeast fitness was no more than 0.5.
With U13C A21G C31G the yeast fitness was 0.754.
For U13A G68A, the yeast fitness was 0.864.
For U13A G68C, the yeast fitness was 0.762.
U13A U28C G58C A69U showed a yeast fitness of 0.7.
With U13A U28C C33G G38A U64G the yeast fitness was no more than 0.5.
U13A G18C A36G G41C U47A showed a yeast fitness of no more than 0.5.
U13C C55U A65U showed a yeast fitness of no more than 0.5.
U13C C55G C61G C66U showed a yeast fitness of no more than 0.5.
U13C U26C A65C gave a yeast fitness of 0.661.
For U13C G58A A70C, the yeast fitness was 0.817.
For U13A U19C C24G G25A G39C A40C G51C, the yeast fitness was no more than 0.5.
For U13C A14G C31U, the yeast fitness was 0.824.
U13C U16C U26A gave a yeast fitness of 0.637.
U13A U26G C30G C49G gave a yeast fitness of 0.501.
U13C C31U G41C C61U showed a yeast fitness of 0.53.
For U13C A57C, the yeast fitness was 0.67.
U13C C34G C55A showed a yeast fitness of no more than 0.5.
Variant U13C A14G G56C has a yeast fitness of no more than 0.5.
Work on U13C A20C G48C A57G yielded a yeast fitness of no more than 0.5.
U13A U32A C60G gave a yeast fitness of no more than 0.5.
For U13A U28C A45U, the yeast fitness was 0.702.
With U13C C30U C33U the yeast fitness was 0.537.
For U13C A70G, the yeast fitness was 1.03.
U13C A70U gave a yeast fitness of 0.945.
With U13C U28C the yeast fitness was 0.838.
U13C U16G G25C gave a yeast fitness of no more than 0.5.
Work on U13A G58C yielded a yeast fitness of 0.853.
For U13A G48A G67C, the yeast fitness was 0.608.
Work on U13A U19A yielded a yeast fitness of 0.828.
U13C A14G A42C C62G showed a yeast fitness of no more than 0.5.
Variant U13C C33G G56C has a yeast fitness of no more than 0.5.
U13C A37U C62A showed a yeast fitness of no more than 0.5.
U13A G25A showed a yeast fitness of 1.01.
In the case of U13C A43U C49U, the yeast fitness is reported as 0.716.
Variant U13C C22U G38C has a yeast fitness of no more than 0.5.
In the case of U13C C46U G48A, the yeast fitness is reported as 0.732.
Variant U13A U54A has a yeast fitness of 0.622.
With U13C A37U A42U C66A A69C the yeast fitness was no more than 0.5.
With U13C G18A the yeast fitness was 0.843.
Work on U13A C61U A65G yielded a yeast fitness of 0.71.
In the case of U13C G38C A43C G51C G56C, the yeast fitness is reported as 0.531.
Work on U13A G23C C24G G50A yielded a yeast fitness of no more than 0.5.
For U13C C55A A65U, the yeast fitness was no more than 0.5.
For U13C A20U, the yeast fitness was 1.12.
For U13C C31U G58C C61A A69U, the yeast fitness was no more than 0.5.
Variant U13C C22G C27A G51C A70U has a yeast fitness of no more than 0.5.
With U13C A14G C24G the yeast fitness was no more than 0.5.
For U13C C61G, the yeast fitness was 0.609.
In the case of U13A U64C, the yeast fitness is reported as 0.922.
Variant U13A U64A has a yeast fitness of 0.832.
U13A G23A A36C G38A A65G showed a yeast fitness of no more than 0.5.
For U13C A21G U28C C31G, the yeast fitness was 0.539.
With U13A G25C C27A C30G A40C C60U C66G the yeast fitness was no more than 0.5.
U13C C34G C62U gave a yeast fitness of no more than 0.5.
In the case of U13C A14U G41C G48C, the yeast fitness is reported as no more than 0.5.
Work on U13C C27U A37C yielded a yeast fitness of no more than 0.5.
In the case of U13C G25A, the yeast fitness is reported as 0.902.
With U13C G25C the yeast fitness was 0.996.
Work on U13C A36C C61A yielded a yeast fitness of 0.651.
U13A U59A U64A A70C gave a yeast fitness of 0.511.
In the case of U13A C61U A70G, the yeast fitness is reported as 0.633.
In the case of U13A C61U A70U, the yeast fitness is reported as 0.708.
For U13C C29U C31U U54G A65U G67A, the yeast fitness was no more than 0.5.
U13C A15C C46G showed a yeast fitness of no more than 0.5.
For U13C C61G G67U, the yeast fitness was 0.6.
In the case of U13A U28C C60A, the yeast fitness is reported as 0.551.
Work on U13A G51C yielded a yeast fitness of 0.58.
With U13A U16C C34A the yeast fitness was no more than 0.5.
With U13C C22U the yeast fitness was 0.932.
In the case of U13A G18C C27U A65G, the yeast fitness is reported as no more than 0.5.
U13C C55U showed a yeast fitness of 0.837.
In the case of U13A G18C A36G G41C, the yeast fitness is reported as 0.706.
Work on U13C U32G G39C G52C yielded a yeast fitness of no more than 0.5.
With U13A G50U the yeast fitness was 0.838.
Work on U13C A45G C61G yielded a yeast fitness of no more than 0.5.
With U13C C31U U54C G58C C61A A69U the yeast fitness was no more than 0.5.
